Assay results from ChEMBL document CHEMBL1156123, “A facile synthesis and biological activity of novel tetrahydrobenzo[4',5']thieno[3',2':5,6]pyrido[4,3-d]pyrimidin-4(3H)-ones” (Bioorg Med Chem Lett, 2009).

Tests used:
[1] = system: Botrytis cinerea; assay: Antifungal activity against Botrytis cinerea at 50 mg/L relative to control; type: functional
[2] = system: Fusarium graminearum; assay: Antifungal activity against Gibberella zeae at 50 mg/L relative to control; type: functional
[3] = system: Botryosphaeria berengeriana; assay: Antifungal activity against Botryosphaeria berengeriana at 50 mg/L relative to control; type: functional
[4] = system: Bipolaris maydis; assay: Antifungal activity against Bipolaris maydis at 50 mg/L relative to control; type: functional
[5] = system: KB; assay: Cytotoxicity against human KB cells after 72 hrs MTT assay; type: functional, cell-based
Procedure, shortened: (§1)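 MTT read-out after 72 h exposure to compound. KB are drug-sensitive human oral carcinoma cells. KBv200 are the vincristine-induced multidrug-resistant derivative overexpressing ABCB1. Values are means of three independent experiments, each run in quadruplicate, with coefficients of variation below 10%.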

[6] = Cytotoxicity against multi-drug resistant human KBv200 cells after 72 hrs by MTT assay; type: functional, cell-based; conditions: KBv200, 72 h; procedure, shortened: as §1
[7] = system: Rhizoctonia solani; assay: Antifungal activity against Rhizoctonia solani at 50 mg/L relative to control; type: functional

Row | SMILES | inhibition at 50 µg/mL [1] [%] | inhibition at 50 µg/mL [2] [%] | inhibition at 50 µg/mL [3] [%] | inhibition at 50 µg/mL [4] [%] | IC50 [5] [µM] | IC50 [6] [µM] | inhibition at 50 µg/mL [7] [%]
1 | COc1cccc(Oc2nc3c(c(C)nc4sc5c(c43)CCCC5)c(=O)n2-c2ccccc2)c1 | 66 | 42 | 67 | 76 | > 100 | > 100 | 76
2 | Cc1nc2sc3c(c2c2nc(Oc4cccc(F)c4)n(-c4ccccc4)c(=O)c12)CCCC3 | 98 | 58 | 78 | 90 | > 100 | > 100 | 84
3 | Cc1ccc(Cl)c(Oc2nc3c(c(C)nc4sc5c(c43)CCCC5)c(=O)n2-c2ccccc2)c1 | 88 | 23 | 50 | 48 | > 100 | > 100 | 63
4 | Cc1cc(Oc2nc3c(c(C)nc4sc5c(c43)CCCC5)c(=O)n2-c2ccccc2)ccc1Cl | 73 | 31 | 39 | 52 | 84.3 | 72.2 | 22
5 | CCCNc1nc2c(c(C)nc3sc4c(c32)CCCC4)c(=O)n1-c1ccccc1 | 57 | 20 | 29 | 47 | 17.4 | 25.4 | 24
6 | Cc1nc2sc3c(c2c2nc(Oc4ccc(F)cc4F)n(-c4ccccc4)c(=O)c12)CCCC3 | 78 | 38 | 50 | 71 | > 100 | > 100 | 63
7 | Cc1nc2sc3c(c2c2nc(Oc4ccc([N+](=O)[O-])cc4)n(-c4ccccc4)c(=O)c12)CCCC3 | 85 | 46 | 61 | 67 | > 100 | > 100 | 68
8 | Cc1ccc(Oc2nc3c(c(C)nc4sc5c(c43)CCCC5)c(=O)n2-c2ccccc2)cc1 | 80 | 31 | 56 | 76 | 48.3 | 67.3 | 61
9 | CCCCNc1nc2c(c(C)nc3sc4c(c32)CCCC4)c(=O)n1-c1ccccc1 | 100 | 83 | 76 | 79 | 32 | 32.8 | 89
10 | Cc1nc2sc3c(c2c2nc(Oc4ccc(Br)cc4)n(-c4ccccc4)c(=O)c12)CCCC3 | 83 | 65 | 83 | 81 | 68.9 | > 100 | 68
11 | Cc1nc2sc3c(c2c2nc(Oc4cc(F)cc(F)c4)n(-c4ccccc4)c(=O)c12)CCCC3 | 83 | 31 | 61 | 48 | 52.5 | 39.9 | 74
12 | CC(C)(C)C(=O)C(Oc1ccc(Cl)cc1)n1cncn1 (configuration not stated) [TRIADIMEFON] | 78 | 59 | – | – | – | – | 91
13 | Cc1nc2sc3c(c2c2nc(Oc4ccc(F)cc4Cl)n(-c4ccccc4)c(=O)c12)CCCC3 | 88 | 54 | 67 | 67 | > 100 | > 100 | 79
14 | Cc1nc2sc3c(c2c2nc(Oc4ccccc4)n(-c4ccccc4)c(=O)c12)CCCC3 | 85 | 15 | 56 | 76 | 54.2 | 61.9 | 65
15 | O=c1[nH]cc(F)c(=O)[nH]1 [FLUOROURACIL] | – | – | – | – | 12.5 | – | –
16 | Cc1cccc(Oc2nc3c(c(C)nc4sc5c(c43)CCCC5)c(=O)n2-c2ccccc2)c1 | 99 | 65 | 78 | 81 | > 100 | > 100 | 91
